Data from ChEMBL document CHEMBL1134549, “Original 2-alkylamino-6-halogenoquinazolin-4(3H)-ones and K(ATP) channel activity” (J Med Chem, 2001).

Key:
Cavia porcellus = species: Cavia porcellus; test: In vitro inhibition electrically stimulated guinea pig ileum segment contraction.; type: functional
Outline: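 Coaxial electrical stimulation with rectangular pulses (0.5 ms, 0.1 Hz, 5–25 V); isometric contraction recording. Drugs added at increasing concentrations until maximal effect.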

Rattus norvegicus [1] = species: Rattus norvegicus; test: In vitro inhibition of 30 mM KCl-induced contraction of rat aorta rings.; type: functional
Rattus norvegicus [2] = species: Rattus norvegicus; test: Myorelaxant activity as percentage residual contractile activity in rat uterus at 10 uM concentration.; type: functional
Outline: (§1)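 Uterus from fed Wistar rats (150–200 g) pretreated the day before with diethylstilboestrol dipropionate i.m. Tissue superfused at 37 °C. Contractions induced by 20 mU oxytocin injections at 10 min intervals, scored as AUC. Baseline (100%) is the mean of the last three constant responses. Each drug concentration tested with at least three injections; mean AUC expressed as percent of the drug-free response.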

Rattus norvegicus [3] = species: Rattus norvegicus; test: Myorelaxant activity as percentage residual contractile activity in rat uterus at 50 uM concentration.; type: functional; outline: as §1
Rattus norvegicus [4] = species: Rattus norvegicus; test: In vitro percentage residual insulin secretion at 50 uM dose from rat pancreatic islets incubated in the presence of 16.7 mM glucose.; type: functional
Outline: (§2)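 Islets from fed Wistar rats (180–220 g), groups of 10, preincubated 30 min at 37 °C in salt medium with 2.8 mM glucose and 0.5% dialyzed albumin under O2/CO2. Then incubated 90 min at 37 °C with 16.7 mM glucose plus drug. Insulin measured by radioimmunoassay against a rat insulin standard; reported as percentage residual release.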

Rattus norvegicus [5] = species: Rattus norvegicus; test: Percentage residual insulin secretion at 10 uM dose from pancreatic islets incubated in the presence of 16.7 mM glucose; type: functional; outline: as §2
Rattus norvegicus [6] = species: Rattus norvegicus; test: Percentage residual insulin secretion at 1 uM dose from pancreatic islets incubated in the presence of 16.7 mM glucose; type: functional; outline: as §2
Rattus norvegicus [7] = species: Rattus norvegicus; test: Myorelaxant activity in rat aorta in the presence 80 mM KCL.; type: functional
Outline: (§3)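 Endothelium-denuded transverse aortic rings (3–4 mm) from fed Wistar rats (250–300 g) held under 2 g tension in Krebs-bicarbonate at 37 °C, 95% O2/5% CO2. After 60 min equilibration, contracted with 30 mM or 80 mM KCl; drugs added cumulatively to maximal relaxation, with or without glibenclamide throughout (1 or 10 μM).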

[8] = Myorelaxant activity in rat aorta with 1 uM glibenclamide and 30 mM KCL; type: functional, tissue-based; outline: as §3
[9] = Myorelaxant activity in rat aorta with 10 uM glibenclamide and 30 mM KCL; type: functional, tissue-based; outline: as §3

Row | Structure (SMILES) | IC50 (Cavia porcellus) [µM] | IC50 (Rattus norvegicus [1]) [µM] | Activity (Rattus norvegicus [2]) [%] | Activity (Rattus norvegicus [3]) [%] | Secretion (Rattus norvegicus [4]) [%] | Secretion (Rattus norvegicus [5]) [%] | Secretion (Rattus norvegicus [6]) [%] | IC50 (Rattus norvegicus [7]) [µM] | IC50 [8] [µM] | IC50 [9] [µM]
1 | Oc1nc(NCc2ccccc2)nc2ccc(I)cc12 | 8.7 | 1.4 | 106 | 106 | 82.8 | – | – | – | – | –
2 | Oc1nc(NCC2CCCCC2)nc2ccc(I)cc12 | 26 | 3.9 | 96.8 | 97.9 | 10 | 65.4 | – | – | – | –
3 | Oc1nc(NCc2ccccc2)nc2ccc(Cl)cc12 | 13.3 | – | 94.8 | 98.1 | 82.5 | – | – | – | – | –
4 | CC(C)C(C)Nc1nc(O)c2cc(I)ccc2n1 (configuration not stated) | 30.4 | 4.1 | – | – | 30.6 | 87.7 | 94.7 | – | – | –
5 | CC(Nc1nc(O)c2ccccc2n1)C(C)(C)C (configuration not stated) | – | 12.4 | – | – | 50.9 | – | – | – | – | –
6 | CCC(C)Nc1nc(O)c2cc(I)ccc2n1 (configuration not stated) | 23.6 | 8.9 | – | – | 11.2 | 77.5 | 94.9 | – | – | –
7 | CC(C)Nc1nc(O)c2cc(Cl)ccc2n1 | 74.1 | 17.3 | 78.7 | 61 | 6.6 | 55.1 | 80.7 | 34.3 | – | –
8 | Oc1nc(NCc2ccccc2)nc2ccc(Br)cc12 | – | 7.6 | 76.8 | 76.6 | 75.7 | – | – | – | – | –
9 | CC(C)C(C)NC1=NS(=O)(=O)c2cnccc2N1 (configuration not stated) | > 300 | 154 | – | – | 7.1 | 26.8 | 70.5 | – | – | –
10 | C[C@H](Nc1nc(O)c2cc(Cl)ccc2n1)c1ccccc1 | 13.2 | 1.7 | 92.4 | 44.9 | 12.9 | 76.9 | – | – | – | –
11 | C[C@H](Nc1nc(O)c2cc(Cl)ccc2n1)C1CCCCC1 | 15.1 | 2.1 | 102 | 66.5 | 8.9 | 43.6 | – | – | – | –
12 | Oc1nc(NCC2CCCCC2)nc2ccc(Cl)cc12 | 23.9 | 2.2 | 86 | 80.3 | 26.5 | 90.1 | – | – | – | –
13 | CC(C)C(C)Nc1nc(O)c2cc(Cl)ccc2n1 (configuration not stated) | 59.2 | 16.3 | – | – | 10.2 | 61.9 | 81.3 | – | – | –
14 | CC(C)Nc1nc(O)c2cc(I)ccc2n1 | 44.1 | 12.1 | 77.6 | 41 | 12.2 | 90.9 | 93.7 | 37.2 | 37.3 | 46.4
15 | CC1=Nc2ccc(Cl)cc2S(=O)(=O)N1 [DIAZOXIDE] | > 300 | 19.3 | 93.8 | 76.3 | 28.8 | 70 | 78.9 | > 300 | 85.8 | 163
16 | CCC(C)Nc1nc(O)c2cc(Cl)ccc2n1 (configuration not stated) | 44.7 | 13.8 | – | – | 6 | 53.2 | 84.9 | – | – | –
17 | CC(C)Nc1nc(O)c2ccccc2n1 | – | 67.3 | – | – | 45.6 | – | – | – | – | –
18 | C[C@@H](Nc1nc(O)c2cc(Cl)ccc2n1)C1CCCCC1 | 8.2 | 5.6 | 108 | 90.7 | 16.5 | 62.1 | – | 18.1 | > 30 | > 30
19 | C[C@@H](Nc1nc(O)c2cc(Cl)ccc2n1)c1ccccc1 | 20.2 | 2.8 | 120 | 46.5 | 35 | – | – | – | – | –
20 | CC(N/C(=N\C#N)Nc1ccncc1)C(C)(C)C (configuration not stated) [PINACIDIL ANHYDROUS] | 9.2 | 0.5 | 58.1 | 35.5 | 92.1 | 96 | 97.8 | 16 | 10.4 | 42.5
21 | Oc1nc(NCc2ccccc2)nc2ccccc12 | – | 43.7 | 97.2 | 47.4 | 61.8 | – | – | – | – | –
